Data on 2 compounds can be found in ChEMBL document CHEMBL2417412, “Design, synthesis, and structure-activity relationships of dihydrofuran-2-one and dihydropyrrol-2-one derivatives as novel benzoxazin-3-one-based mineralocorticoid receptor antagonists” (Bioorg Med Chem, 2013).

The structures appear in SMILES notation. Where only a bound is given, the exact number is not on record here.

Holding throughout (assay type): cell-based, HEK293
In assay [1] the target is T1, Progesterone receptor (Homo sapiens, UniProt P06401).
T1 sequence (P06401 whole entry): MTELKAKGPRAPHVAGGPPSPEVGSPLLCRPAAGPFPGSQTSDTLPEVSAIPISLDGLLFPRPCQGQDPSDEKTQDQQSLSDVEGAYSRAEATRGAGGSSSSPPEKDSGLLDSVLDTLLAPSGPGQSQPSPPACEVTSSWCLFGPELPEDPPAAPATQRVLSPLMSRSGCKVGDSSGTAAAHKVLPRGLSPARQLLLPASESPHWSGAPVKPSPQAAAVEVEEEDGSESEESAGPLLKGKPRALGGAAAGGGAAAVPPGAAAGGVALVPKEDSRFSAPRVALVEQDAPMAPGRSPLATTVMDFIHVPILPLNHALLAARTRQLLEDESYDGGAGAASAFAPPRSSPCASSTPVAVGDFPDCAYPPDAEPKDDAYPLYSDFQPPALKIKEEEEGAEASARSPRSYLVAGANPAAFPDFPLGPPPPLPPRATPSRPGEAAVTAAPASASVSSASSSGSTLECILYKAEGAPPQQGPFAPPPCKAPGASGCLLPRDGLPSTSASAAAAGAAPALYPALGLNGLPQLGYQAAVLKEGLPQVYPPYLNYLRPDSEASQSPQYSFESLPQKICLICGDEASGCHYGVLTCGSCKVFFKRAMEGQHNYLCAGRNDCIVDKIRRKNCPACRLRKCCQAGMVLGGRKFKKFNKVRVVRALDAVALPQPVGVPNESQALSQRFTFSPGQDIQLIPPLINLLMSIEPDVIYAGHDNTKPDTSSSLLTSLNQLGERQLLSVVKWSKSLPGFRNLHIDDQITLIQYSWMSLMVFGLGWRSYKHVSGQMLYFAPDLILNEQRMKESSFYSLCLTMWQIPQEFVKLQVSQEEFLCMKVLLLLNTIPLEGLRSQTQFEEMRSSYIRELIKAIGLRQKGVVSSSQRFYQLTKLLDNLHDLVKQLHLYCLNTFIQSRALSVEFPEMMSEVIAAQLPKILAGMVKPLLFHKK
As to the kind of experiment: Displacement of [3H]-Progesterone from human PR expressed in 293 cells after 16 hrs by scintillation counting. The gist of the method: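 The PR assay ran like the MR cytosolic binding assay from transfected 293 cells, with 5 nM [3H]-progesterone as ligand. Incubation was 16 h at 4 °C in TEGM buffer pH 7.2, followed by dextran/gelatin-charcoal removal of free label and scintillation counting of the supernatant. Concentrations were run in duplicate; IC50 taken as the mean of duplicate experiments from concentration-response curves.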
A general note: Displacement assays read how much labelled ligand stays bound in the presence of the test substance.

Assay [2] deals with T2, Androgen receptor (Homo sapiens, UniProt P10275).
T2 sequence (P10275 whole entry): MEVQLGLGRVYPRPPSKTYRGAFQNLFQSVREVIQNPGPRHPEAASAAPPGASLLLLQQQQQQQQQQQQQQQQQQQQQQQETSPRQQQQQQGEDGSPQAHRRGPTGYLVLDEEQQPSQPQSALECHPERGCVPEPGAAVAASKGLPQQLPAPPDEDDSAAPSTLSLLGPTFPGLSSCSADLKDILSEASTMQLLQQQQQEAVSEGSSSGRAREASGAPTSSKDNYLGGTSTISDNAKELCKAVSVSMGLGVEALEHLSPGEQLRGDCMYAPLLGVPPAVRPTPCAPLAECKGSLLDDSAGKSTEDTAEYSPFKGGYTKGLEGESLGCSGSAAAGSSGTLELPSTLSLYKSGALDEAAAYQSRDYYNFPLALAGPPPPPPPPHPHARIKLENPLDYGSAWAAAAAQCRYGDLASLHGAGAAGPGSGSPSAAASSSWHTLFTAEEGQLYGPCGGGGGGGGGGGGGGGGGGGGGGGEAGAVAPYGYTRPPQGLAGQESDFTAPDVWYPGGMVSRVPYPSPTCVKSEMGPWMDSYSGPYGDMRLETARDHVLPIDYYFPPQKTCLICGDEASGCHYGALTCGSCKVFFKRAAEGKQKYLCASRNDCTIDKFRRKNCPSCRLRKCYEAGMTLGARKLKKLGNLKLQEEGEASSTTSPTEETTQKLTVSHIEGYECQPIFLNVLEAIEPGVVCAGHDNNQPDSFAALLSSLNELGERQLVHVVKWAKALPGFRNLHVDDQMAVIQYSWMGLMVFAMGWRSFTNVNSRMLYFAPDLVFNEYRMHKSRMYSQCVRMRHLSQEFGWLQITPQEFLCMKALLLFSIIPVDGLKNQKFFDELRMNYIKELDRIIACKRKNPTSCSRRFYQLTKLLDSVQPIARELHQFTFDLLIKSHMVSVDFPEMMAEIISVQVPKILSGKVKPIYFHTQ
Briefly: Displacement of [3H]-Testosterone from human AR expressed in 293 cells after 16 hrs by scintillation counting. The gist of the method:
(§1)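 These followed the MR cytosolic binding protocol (transfected 293 cells, TEGM buffer pH 7.2, 16 h at 4 °C, charcoal separation, scintillation counting of supernatant). The ligand was [3H]-dexamethasone for GR and [3H]-testosterone for AR. Concentrations were run in duplicate; IC50 taken as the mean of duplicate experiments from concentration-response curves.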

Assay [3] has as its target T3, Glucocorticoid receptor (Homo sapiens, UniProt P04150).
T3 sequence (P04150 whole entry): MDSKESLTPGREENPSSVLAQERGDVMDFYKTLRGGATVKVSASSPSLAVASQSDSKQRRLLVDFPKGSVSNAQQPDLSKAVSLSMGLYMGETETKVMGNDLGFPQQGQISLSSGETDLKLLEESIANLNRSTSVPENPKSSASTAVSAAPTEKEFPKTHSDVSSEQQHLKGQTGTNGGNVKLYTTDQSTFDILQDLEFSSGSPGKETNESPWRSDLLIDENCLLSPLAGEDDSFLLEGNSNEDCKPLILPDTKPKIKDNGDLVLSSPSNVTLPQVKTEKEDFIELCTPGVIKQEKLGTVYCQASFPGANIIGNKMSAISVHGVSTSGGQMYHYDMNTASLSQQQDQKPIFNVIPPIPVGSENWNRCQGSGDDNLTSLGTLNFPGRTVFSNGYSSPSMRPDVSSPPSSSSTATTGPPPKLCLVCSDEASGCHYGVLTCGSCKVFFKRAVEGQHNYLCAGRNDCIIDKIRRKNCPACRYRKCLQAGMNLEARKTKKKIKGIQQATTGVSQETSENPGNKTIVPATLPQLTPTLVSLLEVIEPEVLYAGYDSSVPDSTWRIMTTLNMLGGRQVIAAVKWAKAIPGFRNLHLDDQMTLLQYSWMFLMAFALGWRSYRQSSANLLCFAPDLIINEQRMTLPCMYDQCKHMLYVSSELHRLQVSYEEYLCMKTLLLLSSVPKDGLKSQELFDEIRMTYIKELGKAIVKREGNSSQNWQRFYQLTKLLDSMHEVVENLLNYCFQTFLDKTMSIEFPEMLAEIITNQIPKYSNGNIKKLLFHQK
As to the kind of experiment: Displacement of [3H]-Dexamethasone human GR expressed in 293 cells after 16 hrs by scintillation counting. In short, it runs like this: as §1

On to `CC1OC(=O)C(c2ccc(F)cc2)=C1c1ccc2c(c1)NC(=O)CO2` (racemic), for which the figures for the IC50 in assay [1], in assay [2] and in assay [3] were 0.74 µM, > 10 µM and 3.8 µM, respectively.

Consider `O=C1COc2ccc(C3=C(c4ccc(F)cc4F)C(=O)OC3)cc2N1`, for which the IC50 in assay [1] was 4.6 µM; in assay [2] it was > 10 µM; in assay [3], > 10 µM.

What is called IC50 is the concentration needed to halve the response being measured. A low value points to greater potency.
